Results on two compounds are retold here after ChEMBL document CHEMBL4033697, “Synthesis of methanesulphonamido-benzimidazole derivatives as gastro-sparing antiinflammatory agents with antioxidant effect” (Bioorg Med Chem Lett, 2017).

The subject of data set [1] is Rattus norvegicus. The data set is described as follows: Ulcerogenicity in rat model of carrageenan-induced paw edema assessed as diameter of lesion in gastric wall at 30 mg/kg, po measured after 5 hrs. The conditions noted are these: in vivo. In kind it is toxicity, organism-based. The essentials: (§1)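 After oral dosing in 0.5% CMC in the carrageenan paw model, rats were killed by cervical dislocation. Stomachs were inflated with 2% formalin, immersed 10 min to fix, and opened along the greater curvature. Longest lesion diameters were summed as a total lesion score (mm) per animal and averaged per group. Rofecoxib served as negative control and indomethacin as positive control.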

Data set [2] deals with Rattus norvegicus. The data set can be described thus: Anti-inflammatory activity in rat assessed as reduction in carrageenan-induced paw edema at 30 mg/kg, po measured after 5 hrs by plethysmographic method relative to control. It counts as functional. More on the design: scale not given: the % may be the effect or the level left. In a few lines: (§2)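 Rats; carrageenan in 0.9% saline injected into paw; compound suspended in 0.5% w/v CMC given orally 30 min after carrageenan, three graded doses per compound. Paw volume by plethysmograph before and at intervals after treatment; values at 5 h. % reduction in edema = (1 − Vt/Vc) × 100 versus carrageenan control; ED50 from the three graded doses; one-way ANOVA.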
Background: In the carrageenan paw model, swelling and tenderness develop within hours.

The subject of data set [3] is Rattus norvegicus. The data set can be described thus: Toxicity in rat model of carrageenan-induced paw edema assessed as behavioral changes at 2.5 to 40 mg/kg, po measured during compound dosing. In kind it is organism-based. Particulars: in vivo.
The nature of data set [4]: Antioxidant activity of the compound in phosphate buffer at pH 6.6 assessed as potassium ferric cyanide ion reducing activity after 20 mins by spectrophotometric method. It counts as functional. In a few lines: (§3)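 Methanolic sample (1.0–50.0 […], units as printed) mixed with 0.2 M phosphate buffer pH 6.6 and 1% K3Fe(CN)6, 50 °C for 20 min; cooled, 10% TCA added, aliquot diluted with water plus 0.1% FeCl3, 10 min stand. A700 read against a methanol control; triplicate. Reducing power (%) = [(Atest − Acontrol)/Atest] × 100; EC50 derived; ascorbic acid standard.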

A short description of data set [5]: Antioxidant activity of the compound in phosphate buffer at pH 6.6 assessed as potassium ferric cyanide ion reducing activity at 10 umol/ml after 20 mins by spectrophotometric method relative to control. It counts as functional. More on the design: scale not given: the % may be the effect or the level left. The essentials: as §3
Data set [6] deals with Rattus norvegicus. The data set can be described thus: Anti-inflammatory activity in po dosed rat assessed as reduction in carrageenan-induced paw edema measured after 5 hrs by plethysmographic method. It counts as functional. The essentials:
as §2

In data set [7] the test system is Rattus norvegicus. The data set can be described thus: Anti-inflammatory activity in rat assessed as reduction in carrageenan-induced paw edema at 2.5 mg/kg, po measured after 5 hrs by plethysmographic method relative to control. In kind it is functional. More on the design: scale not given: the % may be the effect or the level left. The essentials:
as §2

In data set [8] the test system is Rattus norvegicus. The data set can be described thus: Anti-inflammatory activity in rat assessed as reduction in carrageenan-induced paw edema at 40 mg/kg, po measured after 5 hrs by plethysmographic method relative to control. In kind it is functional. More on the design: scale not given: the % may be the effect or the level left. The essentials:
as §2

Data set [9] can be described thus: Antioxidant activity of the compound in phosphate buffer at pH 6.6 assessed as potassium ferric cyanide ion reducing activity at 1 umol/ml after 20 mins by spectrophotometric method relative to control. It counts as functional. More on the design: scale not given: the % may be the effect or the level left. In a few lines: as §3
A short description of data set [10]: Antioxidant activity of the compound in phosphate buffer at pH 6.6 assessed as potassium ferric cyanide ion reducing activity at 5 umol/ml after 20 mins by spectrophotometric method relative to control. More on the design: scale not given: the % may be the effect or the level left. It counts as functional. The essentials:
as §3

A short description of data set [11]: Antioxidant activity of the compound in phosphate buffer at pH 6.6 assessed as potassium ferric cyanide ion reducing activity at 2.5 umol/ml after 20 mins by spectrophotometric method relative to control. It counts as functional. More on the design: scale not given: the % may be the effect or the level left. In a few lines:
as §3

For data set [12], the system named is Rattus norvegicus. The data set can be described thus: Ulcerogenicity in rat model of carrageenan-induced paw edema assessed as diameter of lesion in gastric wall at 40 mg/kg, po measured after 5 hrs. Particulars: in vivo. It counts as toxicity, organism-based. In a few lines:
as §1

A short description of data set [13]: Antioxidant activity of the compound in phosphate buffer at pH 6.6 assessed as potassium ferric cyanide ion reducing activity at 50 umol/ml after 20 mins by spectrophotometric method relative to control. In kind it is functional. More on the design: scale not given: the % may be the effect or the level left. In a few lines:
as §3

Data set [14] concerns Rattus norvegicus. The data set is described as follows: Ulcerogenicity in rat model of carrageenan-induced paw edema assessed as diameter of lesion in gastric wall at 2.5 mg/kg, po measured after 5 hrs. In kind it is toxicity, organism-based. The conditions noted are these: in vivo. The essentials: as §1
Data set [15] has as its system Rattus norvegicus. The data set can be described thus: Ulcerogenicity in rat model of carrageenan-induced paw edema assessed as diameter of lesion in gastric wall at 10 mg/kg, po measured after 5 hrs. It counts as toxicity, organism-based. Particulars: in vivo. The essentials:
as §1

Data set [16] relates to Rattus norvegicus. The data set is described as follows: Anti-inflammatory activity in rat assessed as reduction in carrageenan-induced paw edema at 10 mg/kg, po measured after 5 hrs by plethysmographic method relative to control. In kind it is functional. More on the design: scale not given: the % may be the effect or the level left. In a few lines:
as §2

The nature of data set [17]: Antioxidant activity of the compound in phosphate buffer at pH 6.6 assessed as potassium ferric cyanide ion reducing activity at 25 umol/ml after 20 mins by spectrophotometric method relative to control. In kind it is functional. More on the design: scale not given: the % may be the effect or the level left. The essentials: as §3

Structures are written as SMILES.

Consider `CS(=O)(=O)c1ccc(C2=C(c3ccccc3)C(=O)OC2)cc1` [ROFECOXIB], for which the Activity was 2.92 mm in [1] and 78.95% in data set [2].

A word on the EC50: it is the concentration that produces a half-maximal response. For orientation: ED50 means the midpoint of the dose-response relation. Regarding `CCCCCn1c(CCC)nc2cc(NS(C)(=O)=O)ccc21`, the Activity result in [3] is “Non-Toxic”; in data set [5], 66.5%; in data set [7] it was 48.18%; in data set [8], 95.64%; in data set [9], 15.4%; in [10], 58%. For the same compound, the Activity in [11] came out at 32.7%; in data set [12], 1.01 mm; in [13], 79.1%; in data set [14], 0.25 mm; in [15], 0.5 mm; in data set [16], 86.36%. Also, the Activity in data set [17] was determined as 72.8%. In addition, the EC50 in data set [4] amounted to 3.7 mM. Further, the ED50 in data set [6] was 2.55 mg/kg.
